For series [1], the target named is T1, CarS (Myxococcus xanthus, UniProt Q06911).
T1 sequence (Q06911 1-111): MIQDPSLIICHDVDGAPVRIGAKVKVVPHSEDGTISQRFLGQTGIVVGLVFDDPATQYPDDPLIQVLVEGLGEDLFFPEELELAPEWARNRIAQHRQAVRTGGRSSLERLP
As to the kind of experiment: Far-UV CD spectroscopy with CarS. Conditions: 25°C, 100 mM KF, 7.5 mM phosphate pH 7.5. In a few lines:
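Far-UV CD was recorded at 25°C in 0.2-nm steps (adaptive sampling) with 2-nm slit width, averaging three scans. Samples were 10–20 µM protein, peptide or 1:1 mixture in 100 mM KF, 7.5 mM phosphate pH 7.5. The instrument was calibrated with (+)-10-camphorsulfonic acid.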

The test system of the next series is CarS(F77A). As to the kind of experiment: ITC titration with CarS. It is filed as binding, Myxococcus xanthus. Conditions: pH 7.5. In a few lines: (§1)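 ITC in 100 mM NaCl, 50 mM phosphate pH 7.5, 2 mM β-mercaptoethanol, 0.05% sodium azide; samples were dialysed or dissolved in this buffer and degassed. Cell held 20 µM CarANt or peptide, titrated with 30 injections of 0.22 mM CarS variant, stirring 300 rpm. Heat of dilution was subtracted using buffer controls. Data were fit to a single-site model; at least two independent titrations.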

Series [2] can be described thus: Analytical gel filtration of pure proteins. Conditions: Superdex200, 50 mM phosphate pH 7.5, 2 mM β-mercaptoethanol. It is filed as physicochemical. In a few lines:
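Superdex200 analytical size-exclusion HPLC in 50 mM phosphate pH 7.5, 2 mM β-mercaptoethanol and the required NaCl. Samples were 10–50 µM pure protein, or CarNt or CarHNt mixed with CarS or variant at equivalent concentrations. Flow was 0.4 ml/min with detection at 280, 235 and 220 nm. Peak fractions were identified by SDS–PAGE. Mr was taken from elution volume via log Mr = 7.64 – 0.209 Ve.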

For the next series, the system named is CarS(D52A/D53A). Put plainly: ITC titration with CarS. It is filed as binding, Myxococcus xanthus. Conditions: pH 7.5. An outline of the steps:
as §1
(In general: Isothermal titration calorimetry measures the heat released or taken up as one component is titrated into another.)

In series [3] the target is T1, CarS. As to the kind of experiment: ITC titration with CarS. The format is binding. Conditions: ITC.
Series [4] addresses T2, CarS1 (Myxococcus xanthus, UniProt Q06911).
T2 sequence (Q06911 1-86): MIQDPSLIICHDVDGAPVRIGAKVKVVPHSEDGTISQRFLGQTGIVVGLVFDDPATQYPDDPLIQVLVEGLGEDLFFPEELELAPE
As to the kind of experiment: Far-UV CD spectroscopy with CarS1. Conditions: 1:1 molar ratio with CarS1, 25°C, 100 mM KF, 7.5 mM phosphate pH 7.5. In a few lines: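 Far-UV CD at 25°C, 10–20 µM samples in 100 mM KF, 7.5 mM phosphate pH 7.5, three scans averaged, 0.2-nm steps. Peptide (18 µM) or CarANt (11 µM) was measured alone and mixed 1:1 with CarS1. The read-out was molar ellipticity difference between the mixture and CarS1 alone.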

For series [5], the target named is T2, CarS1. As to the kind of experiment: NMR chemical shift mapping on labeled H6CarS1. It is filed as binding. Conditions: ^15N, ^13C-H6CarS1 0.10–0.25 mM titrated with unlabeled CarANt, P01 or P02, 25°C or 45°C.
Series [6] concerns the target T1, CarS. As to the kind of experiment: Yeast two-hybrid interaction with CarS. The format is cell-based. Conditions: not shown. In a few lines: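 Yeast EGY48 carrying lacZ reporter pSH18-34 was cotransformed (lithium acetate) with LexA–CarA and B42–CarS or variant fusions. Equal-density cultures were spotted on galactose or glucose (basal fusion expression) plates with leucine, grown 1 day at 30°C, then overlaid with X-Gal agarose for 2–3 h (Gal) or ≥7 h (Glu). Interaction was scored by blue colour; single-hybrid cells served as controls.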

Entries after “also recorded” stand apart in the source; their conditions may differ.

B1: CarANt: the highly basic and autonomously folded N-terminal DNA-binding domain of CarA (protein)
chain: MTLRIRTIARMTGIREATLRAWERRYGFPRPLRSEGNNYRVYSREEVEAVRRVARLIQEEGLSVSEAIAQVKTEPPRE
modifications: left off: H6, end not stated, cleaved
Consider B1, for which the “Far-UV CD change in presence of CarS” value with CarS [1] is “in a manner similar to CarS1”. For the same molecule, the “ITC heat change / binding” value is “could not be detected; also recorded: ^aHeat changes were negligible or undetected for the following titrations: (i) CarANt or P01 with CarS(F77A) or CarS(D52A/D53A); (ii) P03 with CarS or CarS1; (iii) TtP01 with CarS (for details on peptides P01, P02, P03, CHP01 and TtP01, see Figures 3A and 4A, and text)” in the series on CarS(F77A); “could not be detected; also recorded: ^aHeat changes were negligible or undetected for the following titrations: (i) CarANt or P01 with CarS(F77A) or CarS(D52A/D53A); (ii) P03 with CarS or CarS1; (iii) TtP01 with CarS (for details on peptides P01, P02, P03, CHP01 and TtP01, see Figures 3A and 4A, and text)” with CarS(D52A/D53A). Further, in series [2], the “Apparent Mr of pure protein” value is 9.6 kDa. Also, the “KD relative to P01 and P02” value in the series with CarS [3] was “over an order of magnitude lower”. In addition, in the series with CarS [3] (CarS, 25 °C, pH 7.5, 100 mM NaCl, 50 mM phosphate, 2 mM β-mercaptoethanol, 0.05% sodium azide, 20 µM CarANt or peptide titrated with 0.22 mM CarS, average of at least two independent titrations), the “N (binding stoichiometry)” value was found to be 0.94 ± 0.01. In addition, the ΔH with CarS [3] (CarS, 25 °C, pH 7.5, 100 mM NaCl, 50 mM phosphate, average of at least two independent titrations) was −9.24 ± 0.02 kcalmol^−1. Moreover, in the series with CarS [3] (CarS, 25 °C, pH 7.5, 100 mM NaCl, 50 mM phosphate, single-site binding model, average of at least two independent titrations), the Kd was about 10 nM. In addition, the “Far-UV CD change / helix content in presence of CarS1” value with CarS1 [4] is given as “no significant change”. In addition, in the series with CarS1 [5], the “Chemical shift perturbations of labeled H6CarS1” value is “significant perturbations for the methyl cross-peaks of V26, L63, L75, L81 (Figure 1C) and I64”.

B2: R27A variant of whole CarH (protein)
chain: MAERTYRINIAAELAGVRVELIRAWEARYGVLTPRRTPAGYRAYTDRDVAVLKQLKRLTDEGVAISEAAKLLPQLMEGLEAEVAGRGASQDARPHAETWRESMLAATQAYDQPRVSDVLDEVLAALPPLKAFDEVLAPLLCDVGERWESGTLTVAQEHLVSQMVRARLVSLLHAAPLGRHRHGVLACFPEEEHEMGLLGAALRLRHLGVRVTLLGQRVPAEDLGRAVLALRPDFVGLSTVASRSAEDFEDTLTRLRQALPRGLPVWVGGAAARSHQAVCERLAVHVFQGEEDWDRLAGT
Regarding B2, in the series with CarS [6], the “Two-hybrid interaction with CarS” value is given as “lack of interaction with CarS”.

A word on the Kd: it is the equilibrium constant for the complex coming apart. Low readings indicate higher affinity, high ones lower affinity.

These data come from publication PMC2926617 (Nucleic Acids Research, 2010).
